The record followed here is PubChem BioAssay AID624205 (Southern Research Specialized Biocontainment Screening …, 2012).

Several values for one entry are separate records, joined by “and”; a condition that tells them apart may be missing. Equal values may be shown once. Results filed as inconclusive are left out. Activity calls are given as the source filed them.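 Rule for the calls: active = viability under 80% at one or more tested concentrations, counted as toxic; inconclusive = replicate runs disagree on the viability criterion; inactive = viability at or above 80% at every dose.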

The test system of one test is Vero E6 viability, CellTiter-Glo luminescence, 72 h. The test is described as follows: viability loss in Vero kidney cells – cell-based, set 3, cytotoxicity control for PfM18AAP inhibitor project, dose response (AID 624205).
Details: not given
The method in brief:
(§1)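 Material: Vero E6 cells, viability assay; doses: 2-fold compound dilution series; times: 72 h compound treatment, 37 °C; signal: CellTiter-Glo luminescence; read-out: % viability and 4-parameter CC50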
`CN(CCCc1ccc(O)c(O)c1)c1c2ccccc2nc2ccccc12`: the CC50 is 21.9 µM. Consider `COc1cc(Br)c(CCNc2ccnc3ccccc23)cc1OC`, for which the CC50 was 15.9 µM. Regarding `COc1ccc(C2CCN(c3ccnc4ccccc34)CC2)cc1OC`, the CC50 was 23.7 µM. Regarding `COc1cc(Br)c(CCNc2c3c(nc4ccccc24)CCCC3)cc1OC`, the CC50 was 20.1 µM. The same measure, in the same setting: to `CCN(CCc1ccc(O)c(O)c1)c1c2ccccc2nc2ccccc12` belongs 34.6 µM; to `COc1ccc(CCNc2ccnc3cc(Cl)ccc23)cc1OC`, 41.6 µM.

Regarding `CCN(CC)Cc1cc(Nc2ccnc3cc(Cl)ccc23)ccc1O`, the CC50 is 40.1 µM.

For the compound `CC(C)(CNc1ccnc2ccccc12)c1ccc(O)c(O)c1`, the CC50 was 15 µM.

As for `Nc1c2ccccc2nc2ccccc12`, the CC50 was 10.3 µM. For `CCOc1ccc2nccc(N(C)CCc3ccc(OC)c(OC)c3)c2c1`, the CC50 was 41 µM. On the same count and under the same terms, to `COc1ccc(CCCN(C)c2c3ccccc3nc3ccccc23)cc1OC` belongs 9.23 µM.

As for `CCN(CCc1ccc(OC)c(OC)c1)c1c2ccccc2nc2ccccc12`, the CC50 is 15.4 µM. On to `COc1ccc(CCN(C)c2c3ccccc3nc3ccccc23)cc1OC`, for which the 50% cytotoxic concentration (CC50) is 12.9 µM and 9.77 µM. With `COc1cc(Br)c(CCNc2c3ccccc3nc3ccccc23)cc1OC`, the CC50 was 5.03 µM.

System in another test: not listed separately
The test is described as above. To be noted: Vero E6 viability, CellTiter-Glo luminescence, 72 h; at 50 µM (top of the series). In a few lines:
as §1
As for `Cc1cc(N(C)CCc2ccc(O)c(O)c2)c2ccccc2n1`, the viability is 89.8% (inactive). Consider `CC(Cc1ccc(O)c(O)c1)Nc1ccnc2ccccc12` (stereo not given), for which the viability was 83.9% (inactive). Consider `Oc1cccc(CCNc2ccnc3ccccc23)c1O`, for which the viability was 93.2% (inactive). In the case of `Cc1cccc2c(NCCc3ccc(O)c(O)c3)ccnc12`, the viability was 95.1% (inactive). On to `COc1ccc(CCNC(=O)c2cc(C)ccc2N)cc1OC`, for which the viability was 95.6% (inactive). `Oc1ccc(CCCNc2c3c(nc4ccccc24)CCCC3)cc1O`: the viability was 92.3% (inactive). The same measure, in the same setting: the result for `CN(CCCc1ccc(O)c(O)c1)c1ccnc2ccccc12` reads 88.4% (inactive). For the compound `CN(CCc1ccc(O)c(O)c1)c1ccnc2c(F)cccc12`, the viability is 86% (inactive). Consider `COc1ccc(CCN(C)c2cc(C)nc3ccccc23)cc1OC`, for which the viability was 80.7% (inactive).

As to `COc1ccc(CCN(C)c2ncnc3ccccc23)cc1OC`, the viability is 85.7% (inactive). Take `CN(CCc1ccc(O)c(O)c1)c1ncnc2ccccc12`: the viability is 95.4% (inactive).
